# Assay results: PMC5991896 (Biochimie Open, 2017)
# Target: T1, fucolectin-related protein (FRP) (Streptococcus pneumoniae, UniProt A0A0H2US34)
# T1 sequence (A0A0H2US34 1-1038): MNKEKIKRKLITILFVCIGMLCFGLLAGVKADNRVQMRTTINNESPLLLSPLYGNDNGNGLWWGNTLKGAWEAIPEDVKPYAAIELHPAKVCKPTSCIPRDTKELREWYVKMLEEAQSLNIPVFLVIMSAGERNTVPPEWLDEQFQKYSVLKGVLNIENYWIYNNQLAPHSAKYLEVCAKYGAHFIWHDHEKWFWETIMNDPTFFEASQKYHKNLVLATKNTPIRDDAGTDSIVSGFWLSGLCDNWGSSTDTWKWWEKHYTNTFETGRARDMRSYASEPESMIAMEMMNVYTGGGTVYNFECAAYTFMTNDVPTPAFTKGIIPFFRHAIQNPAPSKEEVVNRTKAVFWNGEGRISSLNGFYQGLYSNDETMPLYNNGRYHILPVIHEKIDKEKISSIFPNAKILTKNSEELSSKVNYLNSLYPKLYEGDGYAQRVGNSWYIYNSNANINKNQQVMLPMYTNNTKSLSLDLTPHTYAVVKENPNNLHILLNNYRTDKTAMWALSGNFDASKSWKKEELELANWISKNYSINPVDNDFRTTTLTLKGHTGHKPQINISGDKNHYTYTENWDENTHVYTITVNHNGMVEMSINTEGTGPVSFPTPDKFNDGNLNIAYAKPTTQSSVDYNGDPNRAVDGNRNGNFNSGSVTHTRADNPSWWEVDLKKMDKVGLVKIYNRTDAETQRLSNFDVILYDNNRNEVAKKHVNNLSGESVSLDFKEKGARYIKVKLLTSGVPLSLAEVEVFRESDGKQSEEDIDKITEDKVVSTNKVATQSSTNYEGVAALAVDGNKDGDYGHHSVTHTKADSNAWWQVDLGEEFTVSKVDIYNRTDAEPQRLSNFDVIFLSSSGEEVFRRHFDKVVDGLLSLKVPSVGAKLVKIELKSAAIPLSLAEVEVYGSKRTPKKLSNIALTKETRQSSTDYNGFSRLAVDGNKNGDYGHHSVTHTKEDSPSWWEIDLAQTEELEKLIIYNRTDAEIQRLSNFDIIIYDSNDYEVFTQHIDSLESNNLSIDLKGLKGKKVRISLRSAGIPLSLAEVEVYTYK
# Assay: enzyme-linked lectinosorbent inhibition assay
# Format: binding
# Conditions: TBS-T pH 7.35, 20 °C; no metal needed; ratio from amounts giving 50% inhibition
# Summary of the method: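 Recombinant SP2159 FRP expressed in E. coli and biotinylated. Wells coated at 4 °C with 10 μg human ovarian cyst phenol-insoluble glycoprotein bearing H Fucα1→2Gal and Fucα1→3/4GlcNAc glycotopes. Twofold serially diluted saccharide was mixed with an equal volume of fixed FRP for 1 h at 20 °C. TBS-T served as diluent and wash. The nmole/well giving 50% inhibition versus no inhibitor was read from the inhibition curve.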
row,Molar Relative Potency / LFuc as 1.0,Compound
1,69.1 relative to LFuc = 1.0,"C[C@@H]1O[C@H](Oc2ccc([N+](=O)[O-])cc2)[C@@H](O)[C@H](O)[C@@H]1O [compound 1, p-Nitrophenyl-β-LFuc]"
2,34.5 relative to LFuc = 1.0,"C[C@@H]1O[C@@H](Oc2ccc([N+](=O)[O-])cc2)[C@@H](O)[C@H](O)[C@@H]1O [compound 2, p-Nitrophenyl-α-LFuc]"
3,21.9 relative to LFuc = 1.0,"CO[C@H]1O[C@@H](C)[C@@H](O)[C@@H](O)[C@@H]1O [compound 3, Methyl-β-LFuc]"
4,5.7 relative to LFuc = 1.0,"C[C@@H]1O[C@@H](O[C@H]2[C@H](O[C@H]3[C@H](O[C@@H]4O[C@@H](C)[C@@H](O)[C@@H](O)[C@@H]4O)[C@@H](O)C(O)O[C@@H]3CO)O[C@H](CO)[C@H](O)[C@@H]2O)[C@@H](O)[C@H](O)[C@@H]1O (stereo partly drawn) [compound 4, LFucα1→2Galβ1→4[LFucα1→3]Glc]"
5,4.4 relative to LFuc = 1.0,"CO[C@@H]1O[C@@H](C)[C@@H](O)[C@@H](O)[C@@H]1O [compound 5, Methyl-α-LFuc]"
6,4.4 relative to LFuc = 1.0,"OC[C@@H]1OC(O)[C@@H](O)[C@H](O)[C@@H]1O (stereo partly drawn) [compound 6, LGal]"
7,1.8 relative to LFuc = 1.0,"CC(=O)N[C@H]1[C@H](O[C@H]2[C@@H](O)[C@@H](CO)O[C@@H](O[C@H]3[C@H](O)[C@@H](O)C(O)O[C@@H]3CO)[C@@H]2O)O[C@H](CO)[C@@H](O[C@@H]2O[C@@H](C)[C@@H](O)[C@@H](O)[C@@H]2O)[C@@H]1O[C@@H]1O[C@H](CO)[C@H](O)[C@H](O)[C@H]1O[C@@H]1O[C@@H](C)[C@@H](O)[C@@H](O)[C@@H]1O (stereo partly drawn) [compound 7, LFucα1→2Galβ1→3[LFucα1→4]GlcNAcβ1→3Gal β1→4Glc]"
8,0.7 relative to LFuc = 1.0,"C[C@@H]1O[C@@H](O[C@H]2C(O)O[C@H](CO)[C@H](O)[C@@H]2O)[C@@H](O)[C@H](O)[C@@H]1O (stereo partly drawn) [compound 9, LFucα1→2Gal]"
9,0.09 relative to LFuc = 1.0,"OC1OC[C@@H](O)[C@@H](O)[C@@H]1O (stereo partly drawn) [compound 10, DAra]"
